Test results from ChEMBL document CHEMBL1158900, “Synthesis and antimitotic/cytotoxic activity of hemiasterlin analogues” (J Nat Prod, 2003).

How the values were obtained:
[1] = tested on: MCF7; assay: Cytotoxicity activity against human MCF7 cells expressing p53 mutant by MTT assay; format: functional, cell-based
In short: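 Human mammary carcinoma MCF-7 cells carrying a dominant-negative mutant p53 tumour suppressor gene (MCF-7 mup53). Cytotoxicity was read out by MTT assay, and the value reported is the IC50 in nM.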

[2] = tested on: MCF7; assay: Antimitotic activity against human MCF7 cells expressing p53 mutant

Row | Compound | IC50 [1] | IC50 [2]
1 | CCOC(=O)/C(C)=C/[C@H](C(C)C)N(C)C(=O)[C@@H](NC(=O)[C@@H](NC)C(C)(C)c1ccccc1)C(C)(C)C | 7 nM | 1 nM
2 | CN[C@@H](Cc1ccccc1)C(=O)N[C@H](C(=O)N(C)[C@H](/C=C(\C)C(=O)O)C(C)C)C(C)(C)C | 4000 nM | 5000 nM
3 | CN[C@H](C(=O)N[C@H](C(=O)N[C@H](/C=C(\C)C(=O)O)C(C)C)C(C)(C)C)C(C)(C)c1ccccc1 | 15 nM | 20 nM
4 | CN[C@H](C(=O)N[C@H](C(=O)N(C)[C@H](/C=C(\C)C(=O)O)C(C)C)C(C)(C)C)C(C)(C)C | 6 nM | 6 nM
5 | CN[C@H](C(=O)N[C@H](C(=O)N[C@H](/C=C(\C)C(=O)O)C(C)C)C(C)(C)C)C(C)(C)c1cn(C)c2ccccc12 | 0.25 nM | 0.15 nM
6 | CN[C@H](C(=O)N[C@H](C(=O)N(C)[C@H](C)/C=C(\C)C(=O)O)C(C)(C)C)C(C)(C)c1cn(C)c2ccccc12 | 40 nM | 200 nM
7 | CN[C@H](C(=O)N[C@H](C(=O)N(C)[C@H](/C=C(\C)C(=O)OC)C(C)C)C(C)(C)C)C(C)(C)c1ccccc1 | 3 nM | 2 nM
8 | CN[C@H](C(=O)N[C@H](C(=O)N(C)[C@H](/C=C(\C)C(=O)O)C(C)C)C(C)(C)C)C(C)C | 150 nM | 120 nM
9 | CN[C@H](C(=O)N[C@H](C(=O)N[C@H](/C=C(\C)C(=O)O)C(C)C)C(C)(C)C)C(C)(C)C | 1600 nM | > 10000 nM
10 | CN[C@@H](C(=O)N[C@H](C(=O)N(C)[C@H](/C=C(\C)C(=O)O)C(C)C)C(C)(C)C)C(C)(C)c1ccccc1 | 25 nM | 10 nM
11 | CN[C@H](C(=O)N[C@H](C(=O)N(C)C/C=C(\C)C(=O)O)C(C)(C)C)C(C)(C)c1cn(C)c2ccccc12 | > 10000 nM | > 10000 nM
12 | CN[C@H](C(=O)N[C@H](C(=O)N(C)[C@H](CC(C)C(=O)O)C(C)C)C(C)(C)C)C(C)(C)c1cn(C)c2ccccc12 (stereo not given in full) |  | 2.5 nM
13 | CN[C@H](C(=O)N[C@H](C(=O)N(C)CCCC(=O)O)C(C)(C)C)C(C)(C)c1cn(C)c2ccccc12 | > 1000 nM | > 1000 nM
14 | C/C(=C\[C@H](C(C)C)N(C)C(=O)[C@@H](NC(=O)[C@@H](N)Cc1c[nH]c2ccccc12)C(C)(C)C)C(=O)O | 40 nM | 20 nM
15 | CN[C@H](C(=O)N[C@H](C(=O)N(C)[C@H](/C=C(\C)C(=O)O)C(C)C)C(C)C)C(C)(C)c1cn(C)c2ccccc12 | 0.8 nM | 0.5 nM
16 | CC[C@H](NC(=O)[C@@H](NC)C(C)(C)c1cn(C)c2ccccc12)C(=O)N(C)[C@H](/C=C(\C)C(=O)O)C(C)C | 0.8 nM | 0.5 nM

Row | Compound | IC50 [1] | IC50 [2]
17 | C/C(=C\[C@H](C(C)C)N(C)C(=O)[C@@H](NC(=O)[C@@H](N)C(C)(C)c1cn(C)c2ccccc12)C(C)(C)C)C(=O)O | 50 nM | 30 nM
18 | CN[C@@H](Cc1cn(C)c2ccccc12)C(=O)N[C@H](C(=O)N(C)C/C=C(\C)C(=O)O)C(C)(C)C | > 10000 nM | > 10000 nM
19 | C/C(=C\[C@H](C(C)C)N(C)C(=O)[C@@H](NC(=O)C(C)(C)C)C(C)(C)C)C(=O)O | > 10000 nM | > 10000 nM
20 | CN[C@H](C(=O)N[C@H](C(=O)N(C)[C@@H](/C=C(\C)C(=O)O)C(C)C)C(C)(C)C)C(C)(C)c1cn(C)c2ccccc12 | 30 nM | 10 nM
21 | CN[C@H](C(=O)N[C@H](C(=O)N(C)[C@@H](C)/C=C(\C)C(=O)O)C(C)(C)C)C(C)(C)c1cn(C)c2ccccc12 | 4 nM | 4 nM
22 | CN[C@@H](Cc1cn(C)c2ccccc12)C(=O)N[C@H](C(=O)N(C)[C@H](/C=C(\C)C(=O)O)C(C)C)C(C)(C)C | 60 nM | 300 nM
23 | CC(=O)N(C)[C@H](C(=O)N[C@H](C(=O)N(C)[C@H](/C=C(\C)C(=O)O)C(C)C)C(C)(C)C)C(C)(C)c1cn(C)c2ccccc12 | 300 nM | 300 nM
24 | CN[C@@H](Cc1cn(C)c2ccccc12)C(=O)N[C@H](C(=O)N(C)C(C)/C=C(\C)C(=O)O)C(C)(C)C (stereo not given in full) | 2500 nM | 1100 nM
25 | C/C(=C\[C@H](C(C)C)N(C)C(=O)[C@@H](NC(=O)[C@H](C(C)(C)c1cn(C)c2ccccc12)[N+](C)(C)C)C(C)(C)C)C(=O)O | > 1000 nM | > 1000 nM
26 | CN[C@H](C(=O)N[C@H](C(=O)N(C)[C@H](/C=C(\C)C(=O)N[C@@H](CCCNC(=N)N)C(=O)O)C(C)C)C(C)(C)C)C(C)(C)c1cn(C)c2ccccc12 [CRIAMIDES A] | 1000 nM | 
27 | CN[C@H](C(=O)N[C@H](C(=O)N(C)[C@H](/C=C(\C)C(=O)OC)C(C)C)C(C)(C)C)C(C)(C)c1cn(C)c2ccccc12 [HEMIASTERLIN METHYL ESTER] | 0.5 nM | 0.5 nM
28 | CN[C@H](C(=O)N[C@H](C(=O)N(C)[C@H](/C=C(\C)C(=O)O)C(C)C)C(C)(C)C)C(C)(C)c1c[nH]c2ccccc12 [HEMIASTERLINS A] | 2 nM | 2 nM
29 | CN[C@H](C(=O)N[C@H](C(=O)N(C)[C@H](/C=C(\C)C(=O)O)C(C)C)C(C)C)C(C)(C)c1c[nH]c2ccccc12 [HEMIASTERLINS B] | 7 nM | 200 nM
30 | CN[C@H](C(=O)N[C@H](C(=O)N(C)[C@H](/C=C(\C)C(=O)O)C(C)C)C(C)(C)C)C(C)(C)c1cn(C)c2ccccc12 [HEMIASTERLIN] | 0.3 nM | 0.3 nM
31 | CN[C@H](C(=O)N[C@H](C(=O)N(C)[C@H](/C=C(\C)C(=O)O)C(C)C)C(C)(C)C)C(C)(C)c1ccccc1 [TALTOBULIN] | 0.08 nM | 0.09 nM
